Measured values: ChEMBL document CHEMBL4049430, “Indazole-6-phenylcyclopropylcarboxylic Acids as Selective GPR120 Agonists with in Vivo Efficacy” (J Med Chem, 2017)
Activity calls are given as the source filed them. The calls are words filed in the database; no cut-off is given here.

Assays:
[1] = target: Free fatty acid receptor 1 (Mus musculus, UniProt Q76JU9); assay: Agonist activity at mouse GPR40 expressed in HEK293 cells assessed as increase in intracellular calcium level after 5 mins by FLUO-4-AM dye-based FLIPR assay; assay type: functional, cell-based
Sequence of Free fatty acid receptor 1 (Q76JU9 whole entry): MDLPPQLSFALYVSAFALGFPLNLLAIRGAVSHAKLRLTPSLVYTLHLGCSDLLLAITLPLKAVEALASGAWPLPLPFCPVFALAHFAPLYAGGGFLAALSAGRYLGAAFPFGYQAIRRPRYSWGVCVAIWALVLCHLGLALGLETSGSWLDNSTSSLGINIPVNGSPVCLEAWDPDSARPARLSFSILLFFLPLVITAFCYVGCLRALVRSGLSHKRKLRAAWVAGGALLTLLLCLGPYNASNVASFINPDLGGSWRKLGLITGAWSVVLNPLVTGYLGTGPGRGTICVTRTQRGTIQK
In short: (§1)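 HEK293s cells stably expressing mouse GPR40 were seeded 24 h before assay and loaded for 1 h with calcium 3/Fluo-4 AM in HBSS, 20 mM HEPES, 0.01% BSA, 2.5 mM probenecid, pH 7.4. FLIPR Tetra took 10 baseline reads, then read for 5 min after addition. Runs were in duplicate, 9 points, 100 μM to 7 nM final, as % of maximal eladic acid control.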

[2] = system: Mus musculus; assay: Antidiabetic activity in wild-type mouse assessed as reduction in glucose excursion at 100 mg/kg administered through oral gavage 30 mins prior to glucose challenge measured after 90 mins by OGTT relative to control; assay type: functional; set-up: scale not given: the % may be the effect or the level left
In short: (§2)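 OGTT used in-house C57BL/6J mice aged 10–11 weeks. GPR120 knockout and wild-type controls were bred in house, back-crossed onto C57BL/6J, and used at 9–10 weeks. Compound was given as a suspension: a concentrated stock was made at rt the day before and diluted on study day to the dosing concentrations.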

[3] = (§3) Oral bioavailability in mouse at 5 mg/kg after 24 hrs; assay type: ADME, organism-based; conditions: in vivo
[4] = Ratio of unbound drug level in wild-type mouse brain to blood at 100 mg/kg administered through oral gavage 30 mins prior to glucose challenge measured after 90 mins; conditions: brain/blood
[5] = Protein binding in mouse plasma assessed as unbound fraction after 24 hrs by equilibrium dialysis; assay type: ADME, cell-free
[6] = system: MDR1; assay: Efflux ratio of permeability in MDCK2-MDR1 cells at 10 uM; conditions: dog, MDCK-MDR1
[7] = Ratio of drug level in mouse brain to blood at 5 mg/kg administered through oral gavage after 2 hrs; assay type: ADME, organism-based
[8] = system: Mus musculus; assay: Antidiabetic activity in GPR120 knockout mouse assessed as reduction in glucose excursion at 100 mg/kg administered through oral gavage 30 mins prior to glucose challenge measured after 90 mins by OGTT; assay type: functional, organism-based; in short: as §2
[9] = Ratio of unbound drug level in mouse brain to blood at 5 mg/kg administered through oral gavage after 2 hrs; conditions: brain/blood
[10] = system: Mus musculus; assay: Antidiabetic activity in C57BL/6J mouse assessed as reduction in glucose excursion at 100 mg/kg administered through oral gavage 30 mins prior to glucose challenge measured after 90 mins by OGTT relative to control; assay type: functional; set-up: scale not given: the % may be the effect or the level left; in short: as §2
[11] = Ratio of unbound drug level in GPR120 knockout mouse brain to blood at 100 mg/kg administered through oral gavage 30 mins prior to glucose challenge measured after 90 mins; conditions: in vivo, 1.5 h
[12] = target: Free fatty acid receptor 1 (Mus musculus) (UniProt Q76JU9); assay: Agonist activity at mouse GPR40 expressed in HEK293 cells assessed as increase in intracellular calcium level after 5 mins by FLUO-4-AM dye-based FLIPR assay relative to control; assay type: functional, cell-based; in short: as §1
Sequence of Free fatty acid receptor 1 (Mus musculus) (Q76JU9 whole entry): as above

[13] = target: Adenosine receptor A2a (Homo sapiens, UniProt P29274); assay: Inhibition of Adenosine A2A receptor (unknown origin)
Sequence of Adenosine receptor A2a (P29274 whole entry): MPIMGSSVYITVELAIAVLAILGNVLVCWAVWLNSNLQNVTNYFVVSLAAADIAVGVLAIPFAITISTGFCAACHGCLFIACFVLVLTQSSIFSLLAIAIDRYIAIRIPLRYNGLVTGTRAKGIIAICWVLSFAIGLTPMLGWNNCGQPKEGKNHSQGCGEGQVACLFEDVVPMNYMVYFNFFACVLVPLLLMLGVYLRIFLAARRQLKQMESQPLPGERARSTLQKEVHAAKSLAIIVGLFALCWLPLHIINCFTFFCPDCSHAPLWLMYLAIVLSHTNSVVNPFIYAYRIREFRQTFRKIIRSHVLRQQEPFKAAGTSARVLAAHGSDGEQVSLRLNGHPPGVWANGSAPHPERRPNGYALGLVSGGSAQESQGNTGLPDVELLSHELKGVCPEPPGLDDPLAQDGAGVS

[14] = target: T1, Free fatty acid receptor 4 (Homo sapiens, UniProt Q5NUL3); assay: Agonist activity at human GPR120 expressed in CHO-FlpIn cells after 15 mins by DMR assay; assay type: cell-based
T1 sequence (Q5NUL3 whole entry): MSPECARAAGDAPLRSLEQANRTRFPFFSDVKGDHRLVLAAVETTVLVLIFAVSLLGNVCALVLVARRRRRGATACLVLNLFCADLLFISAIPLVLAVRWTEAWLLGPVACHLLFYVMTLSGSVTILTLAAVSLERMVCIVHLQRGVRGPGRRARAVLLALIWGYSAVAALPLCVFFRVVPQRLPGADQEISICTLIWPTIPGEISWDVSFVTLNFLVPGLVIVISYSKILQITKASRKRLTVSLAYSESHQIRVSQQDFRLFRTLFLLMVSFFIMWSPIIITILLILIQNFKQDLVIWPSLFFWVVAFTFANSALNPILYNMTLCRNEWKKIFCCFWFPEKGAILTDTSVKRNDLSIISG
In short: (§4)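 Cryopreserved CHO FlpIn cells stably expressing human or mouse GPR120 were seeded 48 h before assay, serum-starved for 24 h, then held 2 h in HBSS/20 mM HEPES/0.01% BSA (pH 7.4) with 0.5% DMSO. DMR was read over a 10 min baseline and for 15 min after addition. Runs were in duplicate, 10 points, 16 μM to 0.8 nM final, as % of maximal control agonist.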

[15] = Octanol-buffer partition coefficient, log D of the compound at pH 7.4 after 30 mins by LC-UV based shake-flask method
[16] = target: T2, Free fatty acid receptor 4 (Mus musculus, UniProt Q7TMA4); assay: Agonist activity at mouse GPR120 expressed in CHO-FlpIn cells after 15 mins by DMR assay; assay type: cell-based; in short: as §4
T2 sequence (Q7TMA4 whole entry): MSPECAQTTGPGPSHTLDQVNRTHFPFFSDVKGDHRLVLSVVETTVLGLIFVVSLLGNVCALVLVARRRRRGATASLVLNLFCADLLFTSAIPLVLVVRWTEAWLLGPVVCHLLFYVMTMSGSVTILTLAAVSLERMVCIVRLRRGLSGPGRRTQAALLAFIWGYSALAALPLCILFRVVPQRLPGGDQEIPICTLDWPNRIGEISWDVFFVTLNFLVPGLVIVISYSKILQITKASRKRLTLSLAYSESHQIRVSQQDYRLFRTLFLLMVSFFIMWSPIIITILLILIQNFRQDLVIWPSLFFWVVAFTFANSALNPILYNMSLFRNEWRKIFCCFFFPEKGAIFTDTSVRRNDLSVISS

[17] = Cmax in mouse at 5 mg/kg administered through oral gavage after 24 hrs; assay type: ADME, organism-based; set-up: dose 5 mg/kg, route oral; conditions: in vivo
[18] = target: T3, Free fatty acid receptor 4 (Homo sapiens) (UniProt Q5NUL3); assay: Agonist activity at human GPR120 expressed in CHO-FlpIn cells after 15 mins by DMR assay relative to control; assay type: cell-based; in short: as §4
T3 sequence (whole entry): T1 sequence (Q5NUL3 whole entry)

[19] = Apparent permeability across apical to basolateral side in human Caco2 cells; conditions: Caco-2
[20] = Volume of distribution at steady state in mouse at 1 mg/kg, iv after 24 hrs; assay type: ADME, organism-based; conditions: in vivo, read-out: Vdss
[21] = target: T4, Free fatty acid receptor 4 (Mus musculus) (UniProt Q7TMA4); assay: Agonist activity at mouse GPR120 expressed in CHO-FlpIn cells after 15 mins by DMR assay relative to control; assay type: cell-based; in short: as §4
T4 sequence (whole entry): T2 sequence (Q7TMA4 whole entry)

[22] = Clearance in mouse at 1 mg/kg, iv after 24 hrs; assay type: ADME, organism-based; conditions: in vivo
[23] = Clearance in mouse at 2.5 mg/kg, iv after 24 hrs; assay type: ADME, organism-based; conditions: in vivo
[24] = target: 3',5'-cyclic-AMP phosphodiesterase 4D (Homo sapiens, UniProt Q08499); assay: Inhibition of phosphodiesterase 4D (unknown origin)
Sequence of 3',5'-cyclic-AMP phosphodiesterase 4D (Q08499 whole entry): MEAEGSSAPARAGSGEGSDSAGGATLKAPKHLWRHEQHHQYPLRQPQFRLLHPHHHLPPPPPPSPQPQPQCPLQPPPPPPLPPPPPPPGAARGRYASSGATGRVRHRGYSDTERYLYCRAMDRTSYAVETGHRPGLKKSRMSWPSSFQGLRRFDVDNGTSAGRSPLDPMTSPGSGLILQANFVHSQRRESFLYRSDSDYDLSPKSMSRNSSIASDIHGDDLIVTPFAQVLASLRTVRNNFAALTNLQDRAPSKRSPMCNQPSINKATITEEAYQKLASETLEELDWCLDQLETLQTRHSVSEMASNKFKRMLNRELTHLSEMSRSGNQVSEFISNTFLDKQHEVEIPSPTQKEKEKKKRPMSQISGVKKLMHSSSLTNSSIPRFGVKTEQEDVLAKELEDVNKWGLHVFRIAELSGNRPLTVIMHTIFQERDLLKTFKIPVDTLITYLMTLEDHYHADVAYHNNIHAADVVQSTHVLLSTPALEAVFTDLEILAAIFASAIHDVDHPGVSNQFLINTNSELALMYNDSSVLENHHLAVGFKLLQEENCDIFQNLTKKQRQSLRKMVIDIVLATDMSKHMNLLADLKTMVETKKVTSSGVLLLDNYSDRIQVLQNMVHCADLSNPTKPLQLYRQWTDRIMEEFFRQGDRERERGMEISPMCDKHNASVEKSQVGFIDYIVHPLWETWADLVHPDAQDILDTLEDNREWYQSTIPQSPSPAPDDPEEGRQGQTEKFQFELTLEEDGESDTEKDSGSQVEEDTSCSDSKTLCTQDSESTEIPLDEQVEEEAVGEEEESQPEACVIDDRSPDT

[25] = system: Mus musculus; assay: Toxicity in mouse at 150 mg/kg, po after 2 hrs; assay type: organism-based; conditions: in vivo
[26] = Drug uptake in mouse blood at 300 mg/kg, po after 1 hr; assay type: ADME, organism-based; conditions: read-out: Drug uptake
[27] = system: Mus musculus; assay: Toxicity in mouse at 300 mg/kg, po after 1 hr; assay type: organism-based; conditions: in vivo
[28] = Drug uptake in mouse brain at 300 mg/kg, po after 1 hr; assay type: ADME, organism-based; conditions: read-out: Drug uptake
[29] = Drug uptake in mouse blood at 150 mg/kg, po after 2 hrs; assay type: ADME, organism-based; conditions: read-out: Drug uptake
[30] = Volume of distribution at steady state in mouse at 2.5 mg/kg, iv after 24 hrs; assay type: ADME, organism-based; conditions: in vivo, read-out: Vdss
[31] = system: Mus musculus; assay: Toxicity in mouse at 50 mg/kg, po; assay type: organism-based; conditions: in vivo
[32] = system: Mus musculus; assay: as §3; assay type: ADME, organism-based; conditions: in vivo, 24 h
[33] = Cmax in mouse blood at 50 mg/kg, po; assay type: ADME, organism-based; set-up: dose 50 mg/kg, route oral
[34] = Drug uptake in mouse brain at 50 mg/kg, po after 2 hrs; assay type: ADME, organism-based; conditions: read-out: Drug uptake

| Compound | EC50 [1] [nM] | bioavailability [3] [%] | fraction unbound at 24 h [5] | efflux ratio at 10 µM [6] | Kp at 2 h [7] | Kp uu at 2 h [9] | Efficacy [12] [%] | EC50 [14] [nM] | logD at 0.5 h [15] | EC50 [16] [nM] | Cmax [17] [µM] | Efficacy [18] [%] | Papp A→B [19] [×10⁻⁶ cm/s] | Efficacy [21] [%] | clearance [23] [mL/min/kg] | Activity [25] | Vd [30] [L/kg] | further results |
| --- | --- | --- | --- | --- | --- | --- | --- | --- | --- | --- | --- | --- | --- | --- | --- | --- | --- | --- |
| Cc1ccc(-n2nc(C)c3cnc(-c4ccc([C@H]5C[C@@H]5C(=O)O)cc4F)cc32)nc1 | > 100000 | 131 | 0.021 | 2.8 | 0.37 | 0.14 | 2 | 740 | 2.6 | 1000 | 3.3 | 66 | 76 | 79 | – | – | – | Activity [2]: 47%; Kp uu at 1.5 h [4]: 0.12; Activity [8]: inactive; Activity [10]: 45%; Ratio [11]: 0.12; Ki [13]: 1700 nM; Vd [20]: 2.4 L/kg; clearance [22]: 13 mL/min/kg |
| COc1nn(-c2ccccn2)c2cc(-c3ccc([C@H]4C[C@@H]4C(=O)O)cc3)ccc12 | > 100000 | 126 | 0.0048 | 2 | 2.3 | 0.86 | 1 | 470 | 3.8 | 410 | 5.4 | 102 | 31 | 99 | 9.3 | Non-Toxic | 1.5 | IC50 [24]: 1600 nM; concentration at 1 h [26]: 284 µM; Activity [27]: Toxic; concentration at 1 h [28]: 207 µM; concentration at 2 h [29]: 126 µM |
| COc1nn(-c2ccccn2)c2cc(-c3ccc([C@H]4C[C@@H]4C(=O)O)cc3)cc(F)c12 | > 100000 | – | 0.0053 | 0.59 | 2 | 0.45 | 19 | 510 | 3.8 | 620 | 8.2 | 93 | 29 | 103 | 5.2 | Toxic | 1 | Activity [31]: Non-Toxic; F [32]: 159%; Cmax [33]: 97 µM; concentration at 2 h [34]: 147 µM |
